Test results reported in ChEMBL document CHEMBL2401735, “Synthesis and cytotoxicity of novel (thiazol-2-yl)hydrazine derivatives as promising anti-Candida agents” (Eur J Med Chem, 2013).
≈ marks a conversion by molar mass, not a printed value.

Key:
Enterobacter sp. = assay: Antibacterial activity against Enterobacter spp. assessed as growth inhibition after 18 to 22 hrs by broth microdilution method; format: functional
In short: (§1)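 Bacterial isolates subcultured for purity, identified conventionally. Broth microdilution per NCCLS in Mueller-Hinton II broth; plates with growth control (no compound) and medium-only control, incubated 18-22 h at 35 °C. MIC taken as lowest concentration giving complete growth inhibition by unaided eye.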

[1] = system: Streptococcus alpha-hemolyticus; assay: Antibacterial activity against Streptococcus alpha-hemolyticus assessed as growth inhibition after 18 to 22 hrs by broth microdilution method
Candida tropicalis = assay: Anticandida activity against Candida tropicalis clinical isolate assessed as growth inhibition after 24 hrs by broth microdilution method; format: functional
In short: (§2)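 Clinical Candida isolates subcultured for purity and optimal growth before testing; compounds dissolved in DMSO. Broth microdilution per NCCLS in Sabouraud dextrose broth, serial dilutions, inoculum about 10³/mL, with growth control and medium-only control; 24 h incubation at 37 °C. MIC is the lowest concentration giving complete visible inhibition.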

[2] = Cytotoxicity against human Hep2 cells assessed as cell survival fraction at 50 ug/ml after 24 hrs by trypan blue exclusion assay (reference value: 97 to 98%); format: cell-based; conditions: HEp-2 cells, read-out: Survival
[Candida] sake = Anticandida activity against Candida sake clinical isolate assessed as growth inhibition after 24 hrs by broth microdilution method; format: functional; conditions: Fermentozyma sake; in short: as §2
Staphylococcus warneri = assay: Antibacterial activity against Staphylococcus warneri assessed as growth inhibition after 18 to 22 hrs by broth microdilution method; format: functional; in short: as §1
Candida parapsilosis = assay: Anticandida activity against Candida parapsilosis clinical isolate assessed as growth inhibition after 24 hrs by broth microdilution method; format: functional; conditions: Lodderomyces parapsilosis; in short: as §2
Candida albicans = assay: Anticandida activity against Candida albicans clinical isolate assessed as growth inhibition after 24 hrs by broth microdilution method; format: functional; in short: as §2
Nakaseomyces glabratus = assay: Anticandida activity against Candida glabrata clinical isolate assessed as growth inhibition after 24 hrs by broth microdilution method; format: functional; in short: as §2
HEp-2 [3] = assay: Cytotoxicity against human Hep2 cells assessed as appearance of autophagic vacuoles near to mitochondrial proximity in cytoplasm at 5 to 100 ug/ml after 24 hrs by transmission electron microscopic analysis; format: cell-based; conditions: hep-2, 24 h
In short: (§3)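 Hep2 cells treated and then examined by transmission electron microscopy, with unexposed cells as controls. Samples stained with 0.1% tannic acid for 30 min and uranyl acetate (5 mg/mL) for 1 h at 25 °C, dehydrated in graded acetone, embedded in Epon-812. Ultrathin sections counterstained with uranyl acetate and lead citrate before viewing.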

Escherichia coli = assay: Antibacterial activity against Escherichia coli assessed as growth inhibition after 18 to 22 hrs by broth microdilution method; format: functional; in short: as §1
Enterococcus faecalis = assay: Antibacterial activity against […] assessed as growth inhibition after 18 to 22 hrs by broth microdilution method; format: functional; in short: as §1
[4] = Cytotoxicity against human Hep2 cells assessed as cell survival fraction at 10 ug/ml after 24 hrs by trypan blue exclusion assay (reference value: 97 to 98%); format: cell-based; conditions: HEp-2 cells, read-out: Survival
Staphylococcus aureus = assay: Antibacterial activity against Staphylococcus aureus assessed as growth inhibition after 18 to 22 hrs by broth microdilution method; format: functional; in short: as §1
Klebsiella oxytoca = assay: Antibacterial activity against Klebsiella oxytoca assessed as growth inhibition after 18 to 22 hrs by broth microdilution method; format: functional; in short: as §1
Pichia kudriavzevii = assay: Anticandida activity against Candida krusei clinical isolate assessed as growth inhibition after 24 hrs by broth microdilution method; format: functional; in short: as §2
[5] = Cytotoxicity against human Hep2 cells assessed as cell survival fraction at 0.005 ug/ml after 24 hrs by trypan blue exclusion assay (reference value: 97 to 98%); format: cell-based; conditions: HEp-2 cells, read-out: Survival
[6] = Cytotoxicity against human Hep2 cells assessed as cell survival fraction at 100 ug/ml after 24 hrs by trypan blue exclusion assay (reference value: 97 to 98%); format: cell-based; conditions: HEp-2 cells, read-out: Survival
[7] = Cytotoxicity against human Hep2 cells assessed as cell survival fraction at 0.5 ug/ml after 24 hrs by trypan blue exclusion assay (reference value: 97 to 98%); format: cell-based; conditions: HEp-2 cells, read-out: Survival
[8] = Cytotoxicity against human Hep2 cells assessed as cell survival fraction at 5 ug/ml after 24 hrs by trypan blue exclusion assay (reference value: 97 to 98%); format: cell-based; conditions: HEp-2 cells, read-out: Survival
Proteus mirabilis = assay: Antibacterial activity against Proteus mirabilis assessed as growth inhibition after 18 to 22 hrs by broth microdilution method; format: functional; in short: as §1
[9] = Cytotoxicity against human Hep2 cells assessed as reduction of cell viability after 24 hrs by trypan blue exclusion assay; format: cell-based; conditions: HEp-2 cells
In short: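 Hep2 cells in DMEM with 10% FBS, penicillin-streptomycin, 5% CO₂, 37 °C. Cells at 1 × 10⁵/mL exposed 24 h to seven concentrations (0.005-100 µg/mL), DMSO ≤0.5% final; controls were medium alone, DMSO, and 1 mM sodium nitroprusside. Cells scraped, allowed 30 min recovery, mixed 1:1 with 0.4% trypan blue, counted by hemocytometer by two operators.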

[10] = Cytotoxicity against human Hep2 cells assessed as cell survival fraction at 0.05 ug/ml after 24 hrs by trypan blue exclusion assay (reference value: 97 to 98%); format: cell-based; conditions: HEp-2 cells, read-out: Survival
HEp-2 [11] = assay: Cytotoxicity against human Hep2 cells assessed as dilatation of endoplasmic reticulum at 100 ug/ml after 24 hrs by transmission electron microscopic analysis; format: cell-based; conditions: hep-2, 24 h; in short: as §3
HEp-2 [12] = assay: Cytotoxicity against human Hep2 cells assessed as loss of cristae at 5 ug/ml after 24 hrs by transmission electron microscopic analysis; format: cell-based; conditions: hep-2, 24 h; in short: as §3
HEp-2 [13] = assay: Cytotoxicity against human Hep2 cells assessed as mitochondrial swelling at 5 ug/ml after 24 hrs by transmission electron microscopic analysis; format: cell-based; conditions: hep-2, 24 h; in short: as §3
HEp-2 [14] = assay: Cytotoxicity against human Hep2 cells assessed as cell survival at 100 ug/ml after 24 hrs by transmission electron microscopic analysis; format: cell-based; conditions: hep-2, 24 h; in short: as §3
HEp-2 [15] = assay: Cytotoxicity against human Hep2 cells assessed as induction of vacuolization in proximity of mitochondria at 5 ug/ml after 24 hrs by transmission electron microscopic analysis; format: cell-based; conditions: hep-2, 24 h; in short: as §3
HEp-2 [16] = assay: Cytotoxicity against human Hep2 cells assessed as appearance of finely granular cytoplasm at 5 ug/ml after 24 hrs by transmission electron microscopic analysis; format: cell-based; conditions: hep-2, 24 h; in short: as §3

| Structure (SMILES) | MIC (Enterobacter sp.) [µg/mL] | MIC [1] [µg/mL] | MIC (Candida tropicalis) [µg/mL] | viability at 24 h, 50 ug/ml [2] [%] | MIC ([Candida] sake) [µg/mL] | MIC (Staphylococcus warneri) [µg/mL] | MIC (Candida parapsilosis) [µg/mL] | MIC (Candida albicans) [µg/mL] | MIC (Nakaseomyces glabratus) [µg/mL] | MIC (Escherichia coli) [µg/mL] | MIC (Enterococcus faecalis) [µg/mL] | viability at 24 h, 10 ug/ml [4] [%] | MIC (Staphylococcus aureus) [µg/mL] | MIC (Klebsiella oxytoca) [µg/mL] | viability at 24 h, 0.005 ug/ml [5] [%] | viability at 24 h, 100 ug/ml [6] [%] | viability at 24 h, 0.5 ug/ml [7] [%] | viability at 24 h, 5 ug/ml [8] [%] | CC50 at 24 h [9] [µg/mL] | viability at 24 h, 0.05 ug/ml [10] [%] | further results |
| --- | --- | --- | --- | --- | --- | --- | --- | --- | --- | --- | --- | --- | --- | --- | --- | --- | --- | --- | --- | --- | --- |
| CCC/C(C)=N/Nc1nc(-c2ccc(C)cc2)cs1 | > 256 | > 256 | 2 (≈ 7.32 µM) | 72.8 | 2 (≈ 7.32 µM) | > 256 | 2 (≈ 7.32 µM) | 0.5 (≈ 1.83 µM) | 0.5 (≈ 1.83 µM) | > 256 | > 256 | 83.2 | > 256 | > 256 | 97 | 62 | 91 | 93 | ≥ 100 | 94 | Activity (HEp-2 [3]): Toxic; MIC (Pichia kudriavzevii): 2 µg/mL (≈ 7.32 µM); MIC (Proteus mirabilis): > 256 µg/mL |
| CC/C(C)=N/Nc1nc(-c2ccc(OC)cc2)cs1 | > 256 | > 256 | 2 (≈ 7.26 µM) | 0 | 2 (≈ 7.26 µM) | > 256 | 2 (≈ 7.26 µM) | 0.25 (≈ 0.908 µM) | 2 (≈ 7.26 µM) | > 256 | > 256 | 64 | > 256 | > 256 | 78 | 0 | 64 | 69 | 25 (≈ 90.8 µM) | 71 | Activity (HEp-2 [11]): Toxic; Activity (HEp-2 [12]): Toxic; MIC (Pichia kudriavzevii): 2 µg/mL (≈ 7.26 µM); MIC (Proteus mirabilis): > 256 µg/mL; Activity (HEp-2 [13]): Toxic |
| Clc1ccccc1C(c1ccccc1)(c1ccccc1)n1ccnc1 [CLOTRIMAZOLE] |  |  | 2 (≈ 5.8 µM) | 0 | 4 (≈ 11.6 µM) |  |  |  | 2 (≈ 5.8 µM) |  |  |  |  |  | 94.4 | 0 | 93.4 | 92.5 | 38 (≈ 110 µM) | 93 | Activity (HEp-2 [14]): Toxic; Activity (HEp-2 [15]): Toxic; Activity (HEp-2 [16]): Toxic |
